These results are taken from ChEMBL document CHEMBL3779809, “Bioactive Enmein-Type ent-Kaurane Diterpenoids from Isodon phyllostachys” (J Nat Prod, 2016).

Bounds are passed on as bounds.

System in one test: not listed separately
Nature of the test: Cytotoxicity against human SMMC7721 cells assessed growth inhibition at 40 uM after 48 hrs by MTS assay relative to control. It counts as functional. The note with it: SMMC-7721, 48 h, read-out: GI. A digest of the protocol:
(§1)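 Cultured in RPMI-1640 or DMEM with 10% FBS at 37 °C under 5% CO2. Cells seeded, given 12 h at 37 °C, then treated with compound at 40 μM for 48 h. Growth inhibition measured by MTS assay (formazan colorimetry).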
In general terms: Formazan colour is commonly taken as a measure of viable cells.
For `C=C1C(=O)[C@]23C[C@@H]1C[C@@H](O)[C@H]2[C@@]12CO[C@@H](O)[C@@H]1C(C)(C)CC[C@@H]2OC3=O`, the inhibition of growth at 40 µM was over 50%.
Still for that read-out and setting: in the case of `C=C1C(=O)[C@]23C[C@@H]1CC[C@H]2C12C(O)O[C@@H](OC)[C@@H]1C(C)(C)CC[C@@H]2OC3=O` (some centres not stated) it was over 50%; in that of `C=C1C(=O)[C@@]23C[C@@H]1C[C@H]1O[C@@H]4OC[C@]5([C@H](CCC(C)(C)[C@@H]45)OC2=O)[C@H]13`, over 50%.

The next test relates to SW480. Put plainly: Cytotoxicity against human SW480 cells assessed as cell viability after 48 hrs by MTS assay. It counts as functional, cell-based. The conditions noted are these: SW480, 48 h. Summed up: (§2)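 Cells grown in RPMI-1640 or DMEM with 10% FBS at 37 °C, 5% CO2. Seeded, incubated 12 h, then exposed to a range of concentrations in triplicate for 48 h. Viability read by MTS reduction to formazan. IC50 calculated by Reed and Muench method; cis-platin positive control.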
Consider `C=C1C(=O)[C@]23C[C@@H]1C[C@@H](O)[C@H]2[C@@]12CO[C@@H](O)[C@@H]1C(C)(C)CC[C@@H]2OC3=O`, for which the concentration for half-maximal inhibition (IC50) is 10.9 µM.
Regarding `C=C1C(=O)[C@]23C[C@@H]1CC[C@H]2C12C(O)O[C@@H](OC)[C@@H]1C(C)(C)CC[C@@H]2OC3=O` (some centres not stated), the IC50 came out at 3.2 µM.
Same read-out and setting: the value for `C=C1C(=O)[C@@]23C[C@@H]1C[C@H]1O[C@@H]4OC[C@]5([C@H](CCC(C)(C)[C@@H]45)OC2=O)[C@H]13` was 15.2 µM.

System in the next test: not listed separately
Nature of the test: Cytotoxicity against human HL60 cells assessed growth inhibition at 40 uM after 48 hrs by MTS assay relative to control. It counts as functional. The note with it: HL-60, 48 h, read-out: GI. Summed up:
as §1
On to `C=C1C(=O)[C@]23C[C@@H]1C[C@@H](O)[C@H]2[C@@]12CO[C@@H](O)[C@@H]1C(C)(C)CC[C@@H]2OC3=O`, for which the inhibition of growth at 40 µM was over 50%.
For the compound `C=C1C(=O)[C@]23C[C@@H]1CC[C@H]2C12C(O)O[C@@H](OC)[C@@H]1C(C)(C)CC[C@@H]2OC3=O` (some centres not stated), the inhibition of growth at 40 µM was over 50%.
Consider `C=C1C(=O)[C@@]23C[C@@H]1C[C@H]1O[C@@H]4OC[C@]5([C@H](CCC(C)(C)[C@@H]45)OC2=O)[C@H]13`, for which the inhibition of growth at 40 µM is over 50%.

A further test concerns A549. Put plainly: Cytotoxicity against human A549 cells assessed as cell viability after 48 hrs by MTS assay. The note with it: A549, 48 h. It counts as functional, cell-based. A digest of the protocol: as §2
In the case of `C=C1C(=O)[C@]23C[C@@H]1C[C@@H](O)[C@H]2[C@@]12CO[C@@H](O)[C@@H]1C(C)(C)CC[C@@H]2OC3=O`, the half-maximal inhibitory concentration (IC50) came out at 14.3 µM.
The same measure, in the same setting: in the case of `C=C1C(=O)[C@]23C[C@@H]1CC[C@H]2C12C(O)O[C@@H](OC)[C@@H]1C(C)(C)CC[C@@H]2OC3=O` (some centres not stated) it was 3.9 µM; in that of `C=C1C(=O)[C@@]23C[C@@H]1C[C@H]1O[C@@H]4OC[C@]5([C@H](CCC(C)(C)[C@@H]45)OC2=O)[C@H]13`, 14 µM.

A further test deals with A549. Put plainly: Cytotoxicity against human A549 cells assessed growth inhibition at 40 uM after 48 hrs by MTS assay relative to control. Type of test: functional. The conditions noted are these: A549, 48 h, read-out: GI. A digest of the protocol: as §1
For `C=C1C(=O)[C@]23C[C@@H]1C[C@@H](O)[C@H]2[C@@]12CO[C@@H](O)[C@@H]1C(C)(C)CC[C@@H]2OC3=O`, the inhibition of growth at 40 µM was over 50%.
Same read-out and setting: the value for `C=C1C(=O)[C@]23C[C@@H]1CC[C@H]2C12C(O)O[C@@H](OC)[C@@H]1C(C)(C)CC[C@@H]2OC3=O` (some centres not stated) was over 50%; that for `C=C1C(=O)[C@@]23C[C@@H]1C[C@H]1O[C@@H]4OC[C@]5([C@H](CCC(C)(C)[C@@H]45)OC2=O)[C@H]13` was over 50%.

System in another test: not listed separately
Put plainly: Cytotoxicity against human SMMC7721 cells assessed as cell viability after 48 hrs by MTS assay. It counts as functional, cell-based. The conditions noted are these: SMMC-7721, 48 h. A digest of the protocol:
as §2
With `C=C1C(=O)[C@]23C[C@@H]1C[C@@H](O)[C@H]2[C@@]12CO[C@@H](O)[C@@H]1C(C)(C)CC[C@@H]2OC3=O`, the IC50 stood at 11.4 µM.
For `C=C1C(=O)[C@]23C[C@@H]1CC[C@H]2C12C(O)O[C@@H](OC)[C@@H]1C(C)(C)CC[C@@H]2OC3=O` (some centres not stated), the 50% inhibitory concentration (IC50) was 4.2 µM.
On the same count and under the same terms, the value for `C=C1C(=O)[C@@]23C[C@@H]1C[C@H]1O[C@@H]4OC[C@]5([C@H](CCC(C)(C)[C@@H]45)OC2=O)[C@H]13` was 15.8 µM.

The subject of a further test is RAW264.7. Nature of the test: Inhibition of LPS-induced NO production in mouse RAW264.7 cells at 25 uM preincubated with compound followed by LPS challenge measured after 18 hrs by Griess method. It counts as functional, cell-based.
Settings: not given
A digest of the protocol:
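RAW264.7 macrophages seeded at 2 × 10^5 cells/well and treated with serial compound dilutions (maximum 25 μM), then stimulated with LPS 1 μg/mL for 18 h. Supernatant nitrite measured with Griess reagents, absorbance 550 nm. MG-132 positive control. Viability checked in parallel by MTT to exclude cytotoxic interference.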
Regarding `C=C1C(=O)[C@]23C[C@@H]1C[C@@H](O)[C@H]2[C@@]12CO[C@@H](O)[C@@H]1C(C)(C)CC[C@@H]2OC3=O`, the half-maximal inhibitory concentration (IC50) came out at 3.56 µM.
Consider `C=C1C(=O)[C@]23C[C@@H]1CC[C@H]2C12C(O)O[C@@H](OC)[C@@H]1C(C)(C)CC[C@@H]2OC3=O` (some centres not stated), for which the IC50 is 1.47 µM.
The same measure, in the same setting: in the case of `C=C1C(=O)[C@@]23C[C@@H]1C[C@H]1O[C@@H]4OC[C@]5([C@H](CCC(C)(C)[C@@H]45)OC2=O)[C@H]13` it was 4.93 µM.

Another test has as its system MCF7. Put plainly: Cytotoxicity against human MCF7 cells assessed as cell viability after 48 hrs by MTS assay. It counts as functional, cell-based. The conditions noted are these: MCF7, 48 h. Summed up:
as §2
Turning to `C=C1C(=O)[C@]23C[C@@H]1C[C@@H](O)[C@H]2[C@@]12CO[C@@H](O)[C@@H]1C(C)(C)CC[C@@H]2OC3=O`, the IC50 turned out to be 14 µM.
`C=C1C(=O)[C@]23C[C@@H]1CC[C@H]2C12C(O)O[C@@H](OC)[C@@H]1C(C)(C)CC[C@@H]2OC3=O` (some centres not stated): the IC50 stood at 2.4 µM.
Still for that read-out and setting: the value for `C=C1C(=O)[C@@]23C[C@@H]1C[C@H]1O[C@@H]4OC[C@]5([C@H](CCC(C)(C)[C@@H]45)OC2=O)[C@H]13` was 14 µM.

System in a further test: not listed separately
Put plainly: Cytotoxicity against human HL60 cells assessed as cell viability after 48 hrs by MTS assay. The conditions noted are these: HL-60, 48 h. It counts as functional, cell-based. A digest of the protocol: as §2
Regarding `C=C1C(=O)[C@]23C[C@@H]1C[C@@H](O)[C@H]2[C@@]12CO[C@@H](O)[C@@H]1C(C)(C)CC[C@@H]2OC3=O`, the concentration for half-maximal inhibition (IC50) stood at 10.3 µM.
For the compound `C=C1C(=O)[C@]23C[C@@H]1CC[C@H]2C12C(O)O[C@@H](OC)[C@@H]1C(C)(C)CC[C@@H]2OC3=O` (some centres not stated), the IC50 is 3 µM.
The same measure, in the same setting: in the case of `C=C1C(=O)[C@@]23C[C@@H]1C[C@H]1O[C@@H]4OC[C@]5([C@H](CCC(C)(C)[C@@H]45)OC2=O)[C@H]13` it was 15.4 µM.

Usually IC50 stands for the concentration at which inhibition is half-maximal.
